Measurements gathered from unrelated publications.
Lines come from different studies, so protocols differ.

Structure (SMILES)	cell line	assay	conditions	quantity	result
O=C(Nc1ccc(C(F)(F)F)cc1)Nc1cccc(Br)c1	LAD2	degranulation	–	IC50	1.24 µM
CC(=NNC(=O)c1ccncc1)c1ccc(Nc2nnc(-c3ccc(Cl)cc3)c3ccccc23)cc1	HepG2	cell growth or viability, MTT	0.156 µM	cell death	17.1%
CCOC(=O)c1nn(-c2cccc(Cl)c2)/c(=N/N=C(\C)c2ccc(NC(=O)c3ccccc3)cc2)s1	HepG2	cell growth or viability, MTT	1.25 µM	viability	2.72%
CN(C)C1CCCN(C(=O)/C=C/c2nn(CC3CCCC3)c3ncnc(N)c23)C1 (stereo not shown)	OE33	cell growth or viability, resazurin	5 days	EC50	> 30 µM
CC(=NNC(=O)c1cccnc1)c1ccc(Nc2nnc(-c3ccc(Cl)cc3)c3ccccc23)cc1	HepG2	cell growth or viability, MTT	10 µM	cell death	96.8%
CC(C)(C)c1cnc(CSc2cnc(NC(=O)C3CCN(CCCCCCCCSc4cccc5c4CN(C4CCC(=O)NC4=O)C5=O)CC3)s2)o1 (stereo not shown)	HH	cell growth or viability, CCK-8	0.5 µM	viability	0%
Nc1ncnc2c1c(/C=C/C(=O)N1CCC(CCO)CC1)nn2CC1CCCC1	OE33	cell growth or viability, resazurin	5 days	EC50	> 30 µM
CC(C)(C)c1cnc(CSc2cnc(NC(=O)C3CCN(CCCCCSc4cccc5c4CN(C4CCC(=O)NC4=O)C5=O)CC3)s2)o1 (stereo not shown)	HH	cell growth or viability, CCK-8	1 nM	viability	96.6%
O=C(Nc1ccc(Oc2nnc(-c3ccc(Cl)cc3)c3ccccc23)cc1)c1cccc([N+](=O)[O-])c1	HepG2	cell growth or viability, MTT	2.5 µM	cell death	96.4%
CC(=O)c1nn(-c2ccc(C)cc2)/c(=N/N=C(\C)c2ccc(NC(=O)c3ccccc3)cc2)s1	HepG2	cell growth or viability, MTT	0.625 µM	viability	5.4%
C=CC(=O)NC1CCN(c2ncc3ncnc(Nc4ccc(Oc5ccc6c(c5)ncn6C)c(C)c4)c3n2)CC1	NCI-H292	cell growth or viability	–	EC50	0.0826 µM
CC(=NNC(N)=S)c1ccc(Nc2nnc(-c3ccc(Cl)cc3)c3ccccc23)cc1	HepG2	cell growth or viability, MTT	78 nM, 24 h	viability	95.6%
CC(C)(C)c1cnc(CSc2cnc(NC(=O)C3CCN(C(=O)CCCSc4cccc5c4C(=O)N(C4CCC(=O)NC4=O)C5=O)CC3)s2)o1 (stereo not shown)	HH	cell growth or viability, CCK-8	0.1 µM	viability	98%
CNc1ncc2c(/C=C/C(=O)N3CCCC3)nn(CC3CCCC3)c2n1	OE33	cell growth or viability, resazurin	5 days	EC50	> 30 µM
CC(=O)Nc1ccc(Oc2nnc(-c3ccc(Cl)cc3)c3ccccc23)cc1	HepG2	cell growth or viability, MTT	1.25 µM	cell death	92.9%
CC(C)(C)c1cnc(CSc2cnc(NC(=O)C3CCN(CCCCCCCSc4cccc5c4C(=O)N(C4CCC(=O)NC4=O)C5=O)CC3)s2)o1 (stereo not shown)	HH	cell growth or viability, CCK-8	0.5 µM	viability	0%
CNc1ncc2c(/C=C/C(=O)N3CCC(OC)CC3)nn(CC3OCCO3)c2n1	OE33	cell growth or viability, resazurin	5 days	EC50	> 30 µM
CC(C)(C)c1cnc(CSc2cnc(NC(=O)C3CCN(CCCCSc4cccc5c4C(=O)N(C4CCC(=O)NC4=O)C5=O)CC3)s2)o1 (stereo not shown)	HH	cell growth or viability, CCK-8	0.1 µM	viability	97.9%
CNc1ncc2c(/C=C/C(=O)N3CCCC(N(C)C)C3)nn(CC3CCCC3)c2n1 (stereo not shown)	OE33	cell growth or viability, resazurin	5 days	EC50	17.7 µM
S=C(Nc1ccccc1)Nc1ccc(Oc2nnc(-c3ccc(Cl)cc3)c3ccccc23)cc1	HepG2	cell growth or viability, MTT	0.312 µM	cell death	1.34%
CN(C)C1CCN(C(=O)/C=C/c2nn(CC3CCCC3)c3ncnc(N)c23)CC1	OE33	cell growth or viability, resazurin	5 days	EC50	> 30 µM
CC(=NNC(=O)c1ccccc1Br)c1ccc(Nc2nnc(-c3ccc(Cl)cc3)c3ccccc23)cc1	HepG2	cell growth or viability, MTT	2.5 µM	cell death	95.8%
